Results collected from several papers.
Each line is one published result; the experiments were not run side by side.
Target: Calcium/calmodulin-dependent protein kinase type 1D (CAMK1D, Homo sapiens, UniProt Q8IU85)

Compound | test | setting | measurement | value
CC(C)(C)c1cc(C=C(C#N)C#N)cc(Br)c1O | enzyme activity, inhibitor | 0.5 µM | remaining activity | 111%
COc1ncccc1-c1cnn2ccc(N3CCN(C(=O)OC(C)C)CC3)nc12 | binding, competition with immobilised ligand | 1 µM | remaining binding | 100%
Nc1ncc(-c2nc(N3CCOCC3)nc(N3CCOCC3)n2)c(C(F)F)n1 | binding, competition with immobilised ligand | 10 µM | remaining binding | 100%
Cn1cncc1[C@](O)(COc1ccc(C#N)cc1-c1ccc(OC(F)(F)F)cc1)c1ccc(C#N)cc1 | cell-free assay, competition with immobilised ligand | 1 µM | remaining binding | 100%
O=c1[nH]c2ccccc2n1C1CCN(Cc2ccc(-c3[nH]c4cc5ncnc5cc4nc3-c3ccccc3)cc2)CC1 | cell-free assay | 0.5 µM | remaining signal | 107%
N#CC1(c2ccccn2)CCN(Cc2cc(C(=O)O)c(=O)n3ccccc23)CC1 | cell-free assay, competition with immobilised ligand | 1 µM | remaining binding | 100%
Cc1nn(C)cc1-c1nc2c(N3CCN(Cc4ccc(Cl)cc4)CC3)c(Cl)cnc2[nH]1 | binding, competition with immobilised ligand | 1 µM | remaining binding | 100%
Cn1cc(-c2cc(F)cc(N3CCn4c(cc5c4CCCC5)C3=O)c2CO)cc(Nc2ccc(N3CCN(C4COC4)CC3)cn2)c1=O | enzyme activity, inhibitor | 0.1 µM | inhibition | 15%
